Calls of active or inactive are those of the source. No cut-off for these calls is given here.
How the values were obtained:
[1] = Inhibition of LPS-induced NO production in mouse BV-2 cells incubated for 24 hrs by Griess reagent based assay; assay type: functional, cell-based; settings: BV-2, 24 h
Procedure, shortened: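 BV2 cells at 5×10^5 cells/mL, LPS 1 μg/mL plus compound at 2.5–40 μM final for 24 h. Supernatant nitrite measured with Griess reagent for 15 min at room temperature in the dark, 540 nm, against a NaNO2 standard curve; IC50 from three repeats.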

[2] = biological target: Prostaglandin G/H synthase 2 (Homo sapiens) (UniProt P35354); assay: Inhibition of human COX2 assessed as reduction in PGF2alpha formation using arachidonic acid as substrate incubated for 10 mins by ELISA
[3] = biological target: Prostaglandin G/H synthase 1 (Homo sapiens) (UniProt P23219); assay: Inhibition of human COX1 assessed as reduction in PGF2alpha formation using arachidonic acid as substrate incubated for 10 mins by ELISA
BV-2 [4] = assay: Cytotoxicity against mouse BV-2 cells assessed as reduction in cell viability after 24 hrs by MTT assay; assay type: cell-based; settings: BV-2, 24 h
Procedure, shortened: (§1)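 C6 or BV2 cells seeded at 1–5×10^5 per well; after 12 h exposed to 0, 6.25, 12.5, 25, 50 or 100 μM (final, DMSO <0.4%) for 24 h. MTT added for 4 h, dissolved in DMSO, read at 570 nm. IC50 as mean of three independent experiments run in triplicate.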

C6 [5] = assay: Inhibition of LPS-induced NO production in rat C6 cells incubated for 24 hrs by Griess reagent based assay; assay type: functional, cell-based; settings: C6, 24 h
Procedure, shortened: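 C6 cells at 5×10^5 cells/mL, LPS 10 μg/mL plus compound at 2.5–40 μM final for 24 h. Nitrite measured with Griess reagent at 540 nm against a NaNO2 standard; IC50 from three repeats.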

C6 [6] = assay: Cytotoxicity against rat C6 cells assessed as reduction in cell viability after 24 hrs by MTT assay; assay type: cell-based; settings: C6, 24 h; procedure, shortened: as §1
Mus musculus = assay: Antiinflammatory activity against LPS-induced hippocampal neuroinflammatory Kunming mouse model assessed as reduction in GFAP level in hippocampus at 50 mg/kg, ip administered bid for 6 days by DAPI staining based microscopic method; assay type: functional, organism-based; settings: time 6.0 day
[7] = Induction of apoptosis in LPS-induced hippocampal neuroinflammatory Kunming mouse model at 50 mg/kg, ip administered bid for 6 days by Nissl staining based microscopic method; assay type: organism-based; settings: in vivo, 144 h, time 6 day
Procedure, shortened: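 Male Kunming mice (8 weeks, 20–25 g, n = 10/group) were anaesthetised with i.p. chloral hydrate, then given LPS (3 μL of 10 mg/mL) into the lateral ventricle at 0.5 μL/min; sham mice received 3 μL saline. Compound was then given i.p. at 50 mg/kg in saline with 1% methyl cellulose for six consecutive days. Behaviour and deaths were recorded, and hippocampal slices were Nissl-stained.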

Homo sapiens = species on record: Homo sapiens; assay: Selectivity index, ratio of IC50 for inhibition of human COX1 to IC50 for inhibition of human COX2
BV-2 [8] = assay: Antiinflammatory activity against LPS-induced mouse BV-2 cells assessed as increase in IL-10 production at 40 uM after 24 hrs by ELISA; assay type: functional, cell-based
Procedure, shortened: (§2)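 BV2 cells at 5×10^5 cells/mL stimulated with LPS 1 μg/mL; compound at 10, 20 or 40 μM final for 24 h, DMSO in blanks. Supernatant TNF-α and IL-10 measured by sandwich ELISA and PGE2 by competitive ELISA, OD at 450 nm; at least three independent experiments.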

BV-2 [9] = assay: Antiinflammatory activity against LPS-induced mouse BV-2 cells assessed as decrease in ROS production at 10 to 40 uM after 6 hrs by DCFH-DA fluorescence probe based flow cytometric analysis; assay type: functional, cell-based; settings: dose 10-40 µM
Procedure, shortened: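 BV2 cells with LPS 1 μg/mL and compound at 10, 20 or 40 μM for 6 h, then DCFH-DA 20 μM final for 30 min at 37 °C. Washed in cold PBS and read by flow cytometry, excitation 485 nm and emission 530 nm.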

[10] = Antioxidant activity assessed as DPPH radical scavenging activity incubated for 30 mins; assay type: functional
Procedure, shortened: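 Compound in ethanol at 2.5–40 μM final, mixed 1:1 with 700 μmol/L ethanolic DPPH; 30 min in the dark at room temperature, absorbance at 515 nm. Serotonin used as standard; EC50 from three independent experiments.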

C6 [11] = assay: Inhibition of LPS-induced TNFalpha production in rat C6 cells after 24 hrs by ELISA; assay type: functional, cell-based; settings: dose 10-40 µM
Procedure, shortened: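 C6 cells at 5×10^5 cells/mL stimulated with LPS 10 μg/mL; compound at 10, 20 or 40 μM final for 24 h. Supernatant TNF-α measured by sandwich ELISA at 450 nm; at least three independent experiments.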

BV-2 [12] = assay: Inhibition of LPS-induced TNFalpha production in mouse BV-2 cells after 24 hrs by ELISA; assay type: functional, cell-based; settings: dose 10-40 µM; procedure, shortened: as §2
BV-2 [13] = assay: Antiinflammatory activity against LPS-induced mouse BV-2 cells assessed as decrease in iba-1 protein expression at 20 uM after 24 hrs by DAPI staining based confocal laser microscopic method; assay type: functional, cell-based
Procedure, shortened: (§3)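 Cells on glass slides with compound at 20 μM final for 24 h: C6 with LPS 10 μg/mL stained for GFAP, BV2 with LPS 1 μg/mL stained for Iba-1. Fixed in 4% paraformaldehyde, blocked in 1% BSA/0.3% Triton X-100, primary antibody 1:100 overnight at 4 °C, secondary 1:200, DAPI mount, confocal imaging. Intensity given as % of LPS group, n = 3.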

BV-2 [14] = assay: Antiinflammatory activity against LPS-induced mouse BV-2 cells assessed as decrease in COX2 protein expression at 40 uM after 24 hrs by Western blot analysis; assay type: functional, cell-based
Procedure, shortened: (§4)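 BV2 cells in DMEM with 10% FBS; LPS 1 μg/mL plus compound at 10, 20 or 40 μM final for 24 h. Lysates in RIPA with 1 mM PMSF; 30 μg protein on 8% SDS-PAGE and blotted for iNOS and COX-2, GAPDH as reference; ECL detection and densitometry; at least three independent experiments.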

C6 [15] = assay: Antiinflammatory activity against LPS-induced rat C6 cells assessed as decrease in GFAP protein expression at 20 uM after 24 hrs by DAPI staining based confocal laser microscopic method; assay type: functional, cell-based; procedure, shortened: as §3
BV-2 [16] = assay: Antiinflammatory activity against LPS-induced mouse BV-2 cells assessed as decrease in INOS protein expression at 40 uM after 24 hrs by Western blot analysis relative to control; assay type: functional; parameters: scale not given: the % may be the effect or the level left; procedure, shortened: as §4
[17] = Tmax in Sprague-Dawley rat at 50 mg/kg, ip up to 24 hrs by LC-MS analysis; assay type: ADME, organism-based; settings: in vivo
Procedure, shortened: (§5)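 Male Sprague-Dawley rats, six per group, single 50 mg/kg intraperitoneal dose; parameters derived by non-compartmental analysis using the linear trapezoidal method; mean ± SD, n = 6.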

[18] = Half life in Sprague-Dawley rat at 50 mg/kg, ip up to 24 hrs by LC-MS analysis; assay type: ADME, organism-based; settings: in vivo; procedure, shortened: as §5
[19] = Cmax in Sprague-Dawley rat at 50 mg/kg, ip up to 24 hrs by LC-MS analysis; assay type: ADME, organism-based; parameters: route intraperitoneal, dose 50 mg/kg, time <=24; settings: in vivo; procedure, shortened: as §5

Prostaglandin G/H synthase 2 (Homo sapiens), sequence (P35354 whole entry, looked up): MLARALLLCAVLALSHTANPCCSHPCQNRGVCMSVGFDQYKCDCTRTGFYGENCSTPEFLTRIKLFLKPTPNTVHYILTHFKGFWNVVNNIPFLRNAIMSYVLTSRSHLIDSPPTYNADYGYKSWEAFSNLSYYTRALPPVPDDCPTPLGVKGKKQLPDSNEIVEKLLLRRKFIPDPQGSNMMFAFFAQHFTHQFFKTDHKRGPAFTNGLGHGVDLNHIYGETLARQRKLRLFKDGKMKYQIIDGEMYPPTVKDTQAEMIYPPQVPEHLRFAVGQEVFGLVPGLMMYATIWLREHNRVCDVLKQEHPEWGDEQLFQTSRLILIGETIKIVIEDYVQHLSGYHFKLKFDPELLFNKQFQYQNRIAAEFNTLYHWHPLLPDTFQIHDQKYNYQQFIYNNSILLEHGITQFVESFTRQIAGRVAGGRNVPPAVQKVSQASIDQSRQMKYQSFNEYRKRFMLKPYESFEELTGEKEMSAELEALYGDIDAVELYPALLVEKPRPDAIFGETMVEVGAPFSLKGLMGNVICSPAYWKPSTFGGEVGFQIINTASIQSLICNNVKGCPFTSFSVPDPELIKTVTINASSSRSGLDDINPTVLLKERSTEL

| SMILES | IC50 [1] [µM] | IC50 [2] [µM] | IC50 [3] [µM] | IC50 (BV-2 [4]) [µM] | IC50 (C6 [5]) [µM] | IC50 (C6 [6]) [µM] | further results |
| --- | --- | --- | --- | --- | --- | --- | --- |
| Cc1ccc(O)c(C(=O)NCCc2c[nH]c3ccccc23)c1 | > 40 | > 40 | > 40 | > 100 | > 40 | > 100 | – |
| Cc1cccc(Nc2ccccc2C(=O)NCCc2c[nH]c3ccc(O)cc23)c1C | – | 1.4 | – | 56.4 | – | 80.5 | – |
| O=C(O)c1ccccc1O [SALICYLIC ACID] | – | > 40 | > 40 | – | – | – | Activity (Mus musculus): Active; Activity [7]: Toxic |
| O=C(NCCc1c[nH]c2ccccc12)c1ccccc1O | 26.4 | > 40 | – | > 100 | > 40 | > 100 | – |
| Cc1ccc2[nH]cc(CCNC(=O)c3ccccc3Nc3ccccc3)c2c1 | – | 1.47 | 27 | 64.6 | – | 87.9 | Ratio IC50 (Homo sapiens): 18.4 |
| O=C(NCCc1c[nH]c2ccc(Cl)cc12)c1ccccc1Nc1ccccc1 | – | 0.58 | 1.34 | 62.4 | – | 79.3 | Ratio IC50 (Homo sapiens): 2.31 |
| Cc1ccc2[nH]cc(CCNC(=O)c3ccccc3Nc3cccc(Cl)c3C)c2c1 | – | 9.72 | – | 73.7 | – | 66.1 | – |
| Cc1c(Cl)cccc1Nc1ccccc1C(=O)NCCc1c[nH]c2ccccc12 | – | 14.5 | – | 54.6 | – | 71.1 | – |
| CN(c1ccccc1)c1ccccc1C(=O)NCCc1c[nH]c2ccccc12 | – | > 40 | – | 7.98 | – | 28.5 | – |
| O=C(NCCc1c[nH]c2ccccc12)c1ccccc1Nc1ccccc1 | 25.9 | 2.62 | 0.47 | > 100 | 15.3 | 115 | Activity (BV-2 [8]): inactive; Activity (BV-2 [9]): Active; EC50 [10]: > 100 µM; inhibition (C6 [11]): Dose-dependent effect; Ratio IC50 (Homo sapiens): 0.18; inhibition (BV-2 [12]): Dose-dependent effect; Activity (BV-2 [13]): Active; Activity (BV-2 [14]): Active; Activity (C6 [15]): Active; Activity (BV-2 [16]): 66% |
| Cc1ccc2[nH]cc(CCNC(=O)c3ccccc3O)c2c1 | > 40 | > 40 | > 40 | > 100 | > 40 | > 100 | – |
| CNc1ccccc1C(=O)NCCc1c[nH]c2ccccc12 | > 40 | > 40 | > 40 | > 100 | > 40 | > 100 | – |
| NCCc1c[nH]c2ccc(O)cc12 [SEROTONIN] | – | – | – | – | – | – | EC50 [10]: 0.63 µM |
| O=C(NCCc1c[nH]c2ccccc12)c1cc(Cl)ccc1O | > 40 | 10.4 | > 40 | > 100 | > 40 | > 100 | – |
| O=C(NCCc1c[nH]c2ccccc12)c1cc2ccccc2cc1O | 59 | 2.18 | 39.2 | > 100 | 13.2 | > 100 | Ratio IC50 (Homo sapiens): 18 |
| O=C(NCCc1c[nH]c2ccccc12)c1ccc(O)cc1O | > 40 | 25 | > 40 | > 100 | > 40 | > 100 | – |
| CN(C)c1ccccc1C(=O)NCCc1c[nH]c2ccc(O)cc12 | > 40 | 0.57 | – | > 100 | > 40 | > 100 | – |
| CN(C)c1ccccc1C(=O)NCCc1c[nH]c2ccccc12 | 22.9 | > 40 | – | > 100 | > 40 | > 100 | – |
| O=C(NCCc1c[nH]c2ccc(O)cc12)c1ccccc1O | > 40 | 0.8 | 1.74 | > 100 | > 40 | > 100 | Ratio IC50 (Homo sapiens): 2.18 |
| COc1ccc2[nH]cc(CCNC(C)=O)c2c1 [MELATONIN] | – | – | – | – | – | – | Tmax [17]: 11.4 min; EC50 [10]: > 40 µM; Activity [7]: Toxic; half-life [18]: 32.4 min; Cmax [19]: 1.15 µg/mL |
| COc1ccc2[nH]cc(CCNC(=O)c3ccccc3Nc3ccccc3)c2c1 | 19.9 | 2.76 | 38.6 | > 100 | 7.61 | 89.3 | Ratio IC50 (Homo sapiens): 14 |
| COc1ccc2[nH]cc(CCNC(=O)c3ccccc3Nc3cccc(Cl)c3C)c2c1 | – | > 40 | – | > 100 | – | 62.4 | – |
| O=C(NCCc1c[nH]c2ccccc12)c1ccc(F)cc1O | > 40 | > 40 | > 40 | > 100 | > 40 | > 100 | – |
| Cc1cccc(Nc2ccccc2C(=O)NCCc2c[nH]c3ccccc23)c1C | – | 2.31 | – | 55.1 | – | 95.2 | – |
